The test system of experiment [1] is ZR-75-1. The experiment can be described thus: Growth inhibition of human ZR-75-1 cells after 48 hrs by sulforhodamine B assay. The following applies: ZR-75-1, 48 h. The class given is functional. An outline of the steps: (§1)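 Cells grown in DMEM with 10% FBS and 2 mM L-glutamine, plated at densities set by doubling time, and held 24 h before dosing. Exposure was 48 h to 0.1, 1, 10 and 100 µM in triplicate wells. Cells fixed with cold TCA (final 10%) 60 min at 4 °C and stained with 0.4% SRB 20 min. Bound dye eluted in 10 mM Tris base and read at 540 nm (690 nm reference). GI50 is the concentration giving 50% reduction in net protein gain versus control; values are the mean of three determinations.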

In experiment [2] the test system is KB. The experiment can be described thus: Growth inhibition of human KB cells after 48 hrs by sulforhodamine B assay. The class given is functional. The essentials: as §1
The nature of experiment [3]: Growth inhibition of human DWD cells after 48 hrs by sulforhodamine B assay. The class given is functional. The essentials:
as §1

Experiment [4] relates to COLO 205. In words: Cytotoxicity against human COLO205 cells at 2 uM after 24 hrs by MTT assay. It counts as functional, cell-based. The essentials: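 Colo-205 cells plated at 10,000 per well, left overnight, then exposed 24 h at 2, 4 or 8 µM. MTT added for 2 h at 37 °C, formazan dissolved in extraction buffer, and optical density read at 570 nm against untreated cells.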

Experiment [5] deals with COLO 205. In words: Cell cycle arrest in human COLO205 cells assessed as accumulation at G0 phase at 4 uM after 24 hrs by FACS analysis (reference value: 4.29%). It counts as functional. An outline of the steps:
(§2)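 Colo-205 cells seeded at […] per 60 mm dish and treated 24 h at 4 µM; TSA arm used TSA at 4 µM for 12 h. Cells trypsinised, fixed in ice-cold 70% ethanol 30 min at 4 °C, RNase 1 mg/mL 30 min at 37 °C, then propidium iodide/citrate/Triton stain. DNA content of 20,000 events read by flow cytometry; phase percentages from histograms.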

The subject of experiment [6] is COLO 205. In words: Cell cycle arrest in human COLO205 cells assessed as accumulation at G1 phase at 4 uM after 24 hrs by FACS analysis (reference value: 60.89%). It counts as functional. An outline of the steps:
as §2

The test system of experiment [7] is COLO 205. The experiment can be described thus: Cell cycle arrest in human COLO205 cells assessed as accumulation at S phase at 4 uM after 24 hrs by FACS analysis (reference value: 8.91%). It counts as functional. The essentials:
as §2

Experiment [8] has as its system COLO 205. The experiment can be described thus: Cell cycle arrest in human COLO205 cells assessed as accumulation at G2/M phase at 4 uM after 24 hrs by FACS analysis (reference value: 25.92%). The class given is functional. An outline of the steps:
as §2

The subject of experiment [9] is COLO 205. In words: Cell cycle arrest in human COLO205 cells assessed as accumulation at G0 phase at 4 uM after 24 hrs by FACS analysis in presence of HDAC inhibitor, trichostatin A (reference value: 4.06%). The class given is functional. The essentials:
as §2

Experiment [10] has as its target DNA topoisomerase 2-beta (Homo sapiens) (UniProt Q02880). The experiment can be described thus: Inhibition of topoisomerase 2beta in human in COLO205 cells assessed as induction of double-strand DNA breaks at 4 uM after 24 hrs by gamma-H2AX staining-based Western blotting analysis. The class given is cell-based. The following applies: COLO 205. An outline of the steps: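 Colo-205 cells treated 24 h at 4 µM. Double-strand breaks detected with anti-phospho-Ser139 H2AX antibody, both by immunofluorescence staining and by Western blot, with β-actin as loading control.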

Experiment [11] relates to COLO 205. The experiment can be described thus: Down regulation of topoisomerase 2alpha in human COLO205 cells at 4 uM after 24 hrs by Western blotting analysis. The class given is functional, cell-based. The essentials: (§3)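 Colo-205 cells treated 24 h at 4 µM and lysed in ice-cold RIPA with protease inhibitors and NaF. Protein measured by Bradford; 50 µg per lane run on 12% SDS-PAGE and transferred to PVDF. Membrane blocked 2 h, primary antibody (topo-IIα/β, p21, p16, pro-caspase-3, NF-kB p65) overnight at 4 °C, HRP secondary 1:2000 for 1 h, chemiluminescence detection; β-actin as loading control. Reduced procaspase-3 taken as caspase-3 activation.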

The test system of experiment [12] is COLO 205. The experiment can be described thus: Induction of apoptosis in human COLO205 cells assessed as increase in caspase 3 activation at 4 uM after 24 hrs by ELISA. It counts as functional, cell-based.
Experiment [13] deals with COLO 205. The experiment can be described thus: Induction of apoptosis in human COLO205 cells assessed as increase in caspase 3 activation at 4 uM after 24 hrs by Western blotting analysis. It counts as functional, cell-based. The essentials: as §3
Experiment [14] concerns COLO 205. The experiment can be described thus: Induction of apoptosis in human COLO205 cells assessed as up-regulation of NF-kappaB at 4 uM after 24 hrs by Western blotting analysis. The class given is functional, cell-based. The essentials:
as §3

In experiment [15] the test system is COLO 205. The experiment can be described thus: Down regulation of topoisomerase 2beta in human COLO205 cells at 4 uM after 24 hrs by Western blotting analysis. The class given is functional, cell-based. An outline of the steps:
as §3

Experiment [16] deals with DNA topoisomerase 2-beta (Mus musculus) (UniProt Q64511). The experiment can be described thus: Inhibition of topoisomerase 2beta in mouse embryonic fibroblasts after 1.5 hrs by comet assay. The following applies: concentration not given here.
DNA topoisomerase 2-beta (Mus musculus), sequence (Q64511 whole entry): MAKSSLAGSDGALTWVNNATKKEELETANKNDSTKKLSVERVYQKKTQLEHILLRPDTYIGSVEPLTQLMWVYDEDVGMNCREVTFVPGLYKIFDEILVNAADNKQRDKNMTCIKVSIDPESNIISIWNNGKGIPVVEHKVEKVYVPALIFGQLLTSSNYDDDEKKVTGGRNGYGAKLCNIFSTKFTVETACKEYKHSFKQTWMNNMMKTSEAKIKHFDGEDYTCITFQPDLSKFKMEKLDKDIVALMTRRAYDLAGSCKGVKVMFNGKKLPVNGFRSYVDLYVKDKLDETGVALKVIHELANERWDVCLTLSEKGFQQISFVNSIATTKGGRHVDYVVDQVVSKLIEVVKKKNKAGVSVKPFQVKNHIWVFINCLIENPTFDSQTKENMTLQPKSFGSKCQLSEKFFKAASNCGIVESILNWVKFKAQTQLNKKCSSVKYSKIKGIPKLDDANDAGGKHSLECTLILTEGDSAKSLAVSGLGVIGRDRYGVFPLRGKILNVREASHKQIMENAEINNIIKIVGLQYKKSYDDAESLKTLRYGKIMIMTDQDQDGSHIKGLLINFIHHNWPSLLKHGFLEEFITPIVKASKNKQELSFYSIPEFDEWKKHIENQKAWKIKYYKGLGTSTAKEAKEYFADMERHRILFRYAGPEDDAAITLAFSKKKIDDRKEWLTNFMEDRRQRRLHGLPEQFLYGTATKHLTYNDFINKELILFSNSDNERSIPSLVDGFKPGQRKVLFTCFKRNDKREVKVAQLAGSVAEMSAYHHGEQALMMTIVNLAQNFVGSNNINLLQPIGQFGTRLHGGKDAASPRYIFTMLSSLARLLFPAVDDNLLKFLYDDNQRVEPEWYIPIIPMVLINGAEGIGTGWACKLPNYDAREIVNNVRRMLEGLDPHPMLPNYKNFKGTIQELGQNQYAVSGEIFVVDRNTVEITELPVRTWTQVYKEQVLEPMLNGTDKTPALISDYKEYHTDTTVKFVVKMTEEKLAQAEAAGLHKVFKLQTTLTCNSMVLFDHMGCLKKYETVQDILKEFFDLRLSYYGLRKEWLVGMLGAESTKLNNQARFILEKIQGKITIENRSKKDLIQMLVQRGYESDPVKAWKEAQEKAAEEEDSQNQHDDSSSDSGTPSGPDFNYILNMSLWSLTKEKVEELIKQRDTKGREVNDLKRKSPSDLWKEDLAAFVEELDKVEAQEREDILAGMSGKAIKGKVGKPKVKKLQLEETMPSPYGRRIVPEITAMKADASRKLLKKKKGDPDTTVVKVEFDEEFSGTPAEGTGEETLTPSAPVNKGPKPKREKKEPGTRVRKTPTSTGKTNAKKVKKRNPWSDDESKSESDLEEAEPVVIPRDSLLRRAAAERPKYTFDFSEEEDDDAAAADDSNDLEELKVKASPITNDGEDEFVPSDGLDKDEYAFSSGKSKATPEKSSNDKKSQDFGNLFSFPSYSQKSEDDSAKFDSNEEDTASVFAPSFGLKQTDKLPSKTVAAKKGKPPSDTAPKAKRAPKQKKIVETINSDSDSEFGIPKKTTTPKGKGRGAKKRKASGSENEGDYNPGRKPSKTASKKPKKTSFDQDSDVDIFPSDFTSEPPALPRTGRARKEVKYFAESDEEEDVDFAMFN

Active and inactive are the calls of the source. No cut-off for these calls is given here.

DNA topoisomerase 2-beta (Homo sapiens), sequence (Q02880 whole entry): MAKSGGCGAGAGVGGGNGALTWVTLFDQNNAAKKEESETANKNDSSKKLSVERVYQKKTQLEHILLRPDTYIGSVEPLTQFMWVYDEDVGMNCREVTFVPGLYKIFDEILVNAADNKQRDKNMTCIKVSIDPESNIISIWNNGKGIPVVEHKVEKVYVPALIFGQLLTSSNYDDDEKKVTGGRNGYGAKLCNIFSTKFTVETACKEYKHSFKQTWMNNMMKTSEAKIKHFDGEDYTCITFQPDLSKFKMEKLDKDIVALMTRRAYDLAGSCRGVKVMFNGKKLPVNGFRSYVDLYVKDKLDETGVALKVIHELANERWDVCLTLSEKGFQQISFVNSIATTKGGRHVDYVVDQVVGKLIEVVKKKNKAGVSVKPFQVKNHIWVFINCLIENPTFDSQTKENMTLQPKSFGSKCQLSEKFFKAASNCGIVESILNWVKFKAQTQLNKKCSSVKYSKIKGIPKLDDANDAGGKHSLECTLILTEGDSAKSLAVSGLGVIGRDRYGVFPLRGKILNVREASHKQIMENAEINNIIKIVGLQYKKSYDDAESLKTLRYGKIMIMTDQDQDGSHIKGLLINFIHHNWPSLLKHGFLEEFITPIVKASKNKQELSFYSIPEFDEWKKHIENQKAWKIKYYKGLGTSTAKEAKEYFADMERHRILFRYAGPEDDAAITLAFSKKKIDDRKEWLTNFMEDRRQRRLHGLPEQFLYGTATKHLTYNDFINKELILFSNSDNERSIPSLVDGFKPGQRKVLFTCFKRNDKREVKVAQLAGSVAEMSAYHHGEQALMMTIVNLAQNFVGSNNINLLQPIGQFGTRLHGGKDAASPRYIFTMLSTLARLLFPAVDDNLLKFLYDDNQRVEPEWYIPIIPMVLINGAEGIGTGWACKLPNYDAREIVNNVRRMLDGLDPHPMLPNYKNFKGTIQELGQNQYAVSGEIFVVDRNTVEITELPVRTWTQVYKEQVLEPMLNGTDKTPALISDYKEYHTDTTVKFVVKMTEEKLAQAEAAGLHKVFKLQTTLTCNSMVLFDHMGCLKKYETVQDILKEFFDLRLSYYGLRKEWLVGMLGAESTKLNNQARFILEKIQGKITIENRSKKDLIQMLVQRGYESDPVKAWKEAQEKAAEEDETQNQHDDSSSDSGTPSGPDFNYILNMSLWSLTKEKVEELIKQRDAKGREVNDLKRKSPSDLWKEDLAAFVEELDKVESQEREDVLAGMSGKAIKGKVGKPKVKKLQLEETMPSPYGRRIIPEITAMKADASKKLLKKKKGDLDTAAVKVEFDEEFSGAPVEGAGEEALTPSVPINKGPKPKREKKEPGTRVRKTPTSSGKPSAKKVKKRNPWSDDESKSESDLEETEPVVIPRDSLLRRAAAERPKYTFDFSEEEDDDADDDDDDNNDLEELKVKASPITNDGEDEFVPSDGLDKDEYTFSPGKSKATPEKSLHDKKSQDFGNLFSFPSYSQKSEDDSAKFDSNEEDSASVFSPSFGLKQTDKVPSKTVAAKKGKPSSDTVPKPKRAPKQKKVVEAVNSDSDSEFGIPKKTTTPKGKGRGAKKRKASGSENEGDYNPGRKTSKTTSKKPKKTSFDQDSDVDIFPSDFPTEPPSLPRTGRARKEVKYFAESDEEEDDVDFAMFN

As to `COC(=O)c1sccc1S(=O)(=O)N[C@@H]1c2cc3c(cc2[C@@H](c2cc(OC)c(OC)c(OC)c2)[C@H]2C(=O)OC[C@@H]21)OCO3`, the results for the 50% growth inhibitory concentration (GI50) in experiment [1], in [2] and in experiment [3] were 60 nM, 40 nM and 40 nM, respectively. Moreover, the result in experiment [4], in experiment [11], in experiment [12], in experiment [13] and in [14] was Active. Besides, the results for the Activity in experiment [5], in experiment [6] and in experiment [9] were 23.94%, 27.43% and 57.43%, respectively. In experiment [7], the “Percentage of cells in S phase” value worked out at 8.16%. Moreover, the “Percentage of cells in G2/M phase” value in experiment [8] is recorded as 40.57%. The inhibition in experiment [10] worked out at 50%.

For the compound `COc1cc([C@@H]2c3cc4c(cc3[C@@H](O[C@@H]3O[C@@H]5CO[C@@H](C)O[C@H]5[C@H](O)[C@H]3O)[C@H]3COC(=O)[C@H]23)OCO4)cc(OC)c1O` [ETOPOSIDE], the GI50 in [1] was 200 nM; in experiment [2], 310 nM; in experiment [3], 620 nM. Moreover, the outcome in [4], in experiment [15], in [12], in experiment [13] and in experiment [14] was Active. Besides, the Activity is reported as 5.95% in experiment [5], 12.82% in [6] and 56.29% in [9]. Moreover, in experiment [7], the “Percentage of cells in S phase” value came out at 6.97%. Further, the “Percentage of cells in G2/M phase” value in experiment [8] is listed as 74.27%. Besides, the inhibition result in experiment [10] was “Active”. For the same compound, in [16], the inhibition was found to be 100%.

For the origin of these results see ChEMBL document CHEMBL1955829, “Synthesis and biological evaluation of 4β-sulphonamido and 4β-[(4'-sulphonamido)benzamide]podophyllotoxins as DNA topoisomerase-IIα and apoptosis inducing agents” (2012).
